Experimental data as given in ChEMBL document CHEMBL1135836, “Cyclodextrin-derived host molecules as reversal agents for the neuromuscular blocker rocuronium bromide: synthesis and structure-activity relationships” (J Med Chem, 2002).

Tests used:
Format in all cases: functional
Cavia porcellus [1] = experiment: In vivo reversal activity versus ~90% block by rocuronium in guinea pig
Summary of the method: (§1)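 Male Dunkin-Hartley guinea pigs (600-900 g), anaesthetized ip with pentobarbitone 10 mg/kg plus urethane 1000 mg/kg, tracheotomized and ventilated. Continuous iv rocuronium infusion (~10 nmol kg-1 min-1) was raised to a steady 85-90% block. Increasing iv doses of agent were given cumulatively. ED50 = 50% recovery versus preblock twitch, by regression. Mean ± SEM of at least two experiments, or one.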

Mus musculus [2] = species on record: Mus musculus; experiment: In vitro reversal activity versus ~90% block by rocuronium in isolated mouse hemidiaphragm, expressed as % of maximum reversal at 144 uM conc.
Cavia porcellus [3] = experiment: In vivo reversal activity versus ~90% block by rocuronium in guinea pig, expressed as % of maximum reversal at 12 umol/kg conc.
Summary of the method: (§2)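 Male Dunkin-Hartley guinea pigs (600-900 g) anaesthetized ip with pentobarbitone 10 mg/kg plus urethane 1000 mg/kg, tracheotomized and artificially ventilated. Continuous iv rocuronium bromide infusion (~10 nmol kg-1 min-1) raised until steady-state twitch block of 85-90%. Increasing single iv doses of reversal agent given by a separate catheter. Max reversal is peak twitch recovery versus preblock height at highest dose tested; means ± SEM, n ≥ 2 or single experiment.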

Mus musculus [4] = species on record: Mus musculus; experiment: In vitro reversal activity versus ~90% block by rocuronium in isolated mouse hemidiaphragm, expressed as effective conc.
Cavia porcellus [5] = experiment: In vivo reversal activity versus ~90% block by rocuronium in guinea pig, expressed as % of maximum reversal at 10 umol/kg conc.; summary of the method: as §1
Mus musculus [6] = species on record: Mus musculus; experiment: In vitro reversal activity versus ~90% block by rocuronium in isolated mouse hemidiaphragm, expressed as % of maximum reversal at 18 uM conc.
Cavia porcellus [7] = experiment: In vivo reversal activity versus ~90% block by rocuronium in guinea pig, expressed as % of maximum reversal at 316 umol/kg conc.; summary of the method: as §2
Mus musculus [8] = species on record: Mus musculus; experiment: In vitro reversal activity versus ~90% block by rocuronium in isolated mouse hemidiaphragm, expressed as % of maximum reversal at 360 uM conc.

| EC50 (Mus musculus [4]) [µM] | Structure (SMILES) | ED50 (Cavia porcellus [1]) [µmol/kg] | Max reversal (Mus musculus [2]) [%] | Max reversal (Cavia porcellus [3]) [%] | Max reversal (Cavia porcellus [5]) [%] | Max reversal (Mus musculus [6]) [%] | Max reversal (Cavia porcellus [7]) [%] | Max reversal (Mus musculus [8]) [%] |
| --- | --- | --- | --- | --- | --- | --- | --- | --- |
| 17.2 | O=C([O-])CCSCC1O[C@@H]2O[C@@H]3C(CO)O[C@H](O[C@@H]4C(CO)O[C@H](O[C@@H]5C(CO)O[C@H](O[C@@H]6C(CO)O[C@H](O[C@@H]7C(CO)O[C@H](O[C@@H]8C(CO)O[C@H](O[C@@H]9C(CO)O[C@H](O[C@H]1C(O)C2O)C(O)C9O)C(O)C8O)C(O)C7O)C(O)C6O)C(O)C5O)C(O)C4O)C(O)C3O.[Na+] (some centres not stated) | 1.3 | 94.5 | 100.6 |  |  |  |  |
| 33.9 | C[C@H](CSCC1O[C@@H]2O[C@@H]3C(CSC[C@H](C)C(=O)N4CCCC4C(=O)[O-])O[C@H](O[C@@H]4C(CSC[C@@H](C)C(=O)N5CCCC5C(=O)[O-])O[C@H](O[C@@H]5C(CSC[C@@H](C)C(=O)N6CCCC6C(=O)[O-])O[C@H](O[C@@H]6C(CSC[C@H](C)C(=O)N7CCCC7C(=O)[O-])O[C@H](O[C@@H]7C(CSC[C@@H](C)C(=O)N8CCCC8C(=O)[O-])O[C@H](O[C@@H]8C(CSC[C@H](C)C(=O)N9CCCC9C(=O)[O-])O[C@H](O[C@@H]9C(CSC[C@@H](C)C(=O)N%10CCCC%10C(=O)[O-])O[C@H](O[C@H]1C(O)C2O)C(O)C9O)C(O)C8O)C(O)C7O)C(O)C6O)C(O)C5O)C(O)C4O)C(O)C3O)C(=O)N1CCCC1C(=O)[O-].[Na+].[Na+].[Na+].[Na+].[Na+].[Na+].[Na+].[Na+] (some centres not stated) | 1.49 |  |  | 103.6 | 35.7 |  |  |
| > 360 | OC[C@H]1O[C@@H]2O[C@H]3[C@H](O)[C@@H](O)[C@@H](O[C@H]4[C@H](O)[C@@H](O)[C@@H](O[C@H]5[C@H](O)[C@@H](O)[C@@H](O[C@H]6[C@H](O)[C@@H](O)[C@@H](O[C@H]7[C@H](O)[C@@H](O)[C@@H](O[C@H]8[C@H](O)[C@@H](O)[C@@H](O[C@H]1[C@H](O)[C@H]2O)O[C@@H]8CO)O[C@@H]7CO)O[C@@H]6CO)O[C@@H]5CO)O[C@@H]4CO)O[C@@H]3CO [BETADEX] | 20 |  |  |  |  | 92.9 | 29 |
